From PubChem BioAssay
Hits are enriched below; roughly 3.4% of the tested compounds scored in any of these assays.
VIM-2 inh: inhibitors of Pseudomonas aeruginosa VIM-2 metallo-beta-lactamase. purified VIM-2, nitrocefin hydrolysis, epi-absorbance fluorescence. inhibition, % at 5.6 µM. 290,000 tested, 0.89% active. AID 1527;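 active = inhibition above the mean of all tested compounds plus 3 SD, cutoff set per screening run, cut at about 7.5% in these data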;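 note: red hydrolysis product quenches plate fluorescence so inhibitors raise well fluorescence; 0% = enzyme with DMSO and 100% = DMSO without enzyme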
MEKK3 PB1 HTS: MEKK3-MEK5 PB1 interaction, increase or decrease | Q99759 | bead-based flow cytometry, Alexa488-MEK5 binding to MEKK3; actives lie on both sides; 0 = blocked by unlabeled MEK5, 100 = vehicle | binding response (% of control), % at 10 µM | 290,000 tested, 1.4% active;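 active = binding response more than 3 SD above or below the average of its plate-row segment, actives on both sides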;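 note: Alexa488 bead fluorescence after subtracting the streptavidin-only scavenger bead signal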
Target sequence (Q99759 whole entry, looked up): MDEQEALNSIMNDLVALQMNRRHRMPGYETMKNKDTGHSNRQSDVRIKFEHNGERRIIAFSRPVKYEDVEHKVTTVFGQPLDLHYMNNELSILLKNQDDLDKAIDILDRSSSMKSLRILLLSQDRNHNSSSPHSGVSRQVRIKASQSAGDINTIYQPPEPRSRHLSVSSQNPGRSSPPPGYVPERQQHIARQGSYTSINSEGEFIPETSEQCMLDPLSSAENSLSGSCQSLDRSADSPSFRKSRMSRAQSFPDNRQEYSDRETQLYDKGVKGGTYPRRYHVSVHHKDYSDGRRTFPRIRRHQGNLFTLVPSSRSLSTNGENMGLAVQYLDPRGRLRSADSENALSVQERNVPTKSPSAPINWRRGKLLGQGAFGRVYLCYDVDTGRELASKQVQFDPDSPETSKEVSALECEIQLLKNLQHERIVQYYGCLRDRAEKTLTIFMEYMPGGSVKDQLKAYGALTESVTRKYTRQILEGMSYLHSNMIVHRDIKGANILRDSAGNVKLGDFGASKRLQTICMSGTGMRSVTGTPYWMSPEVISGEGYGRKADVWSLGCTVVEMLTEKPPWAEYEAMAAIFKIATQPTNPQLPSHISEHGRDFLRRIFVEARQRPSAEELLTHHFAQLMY
IMP-1 inh: inhibitors of Pseudomonas aeruginosa IMP-1 metallo-beta-lactamase | purified IMP-1, nitrocefin hydrolysis, epi-absorbance fluorescence | AID 1556 | 290,000 tested, 0.45% active | inhibition, % at 5.6 µM;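 active = inhibition above the mean plus 3 SD of all compounds in the same screening run, cut at about 4.5% in these data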;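 note: 0% = IMP-1 with DMSO and 100% = DMSO wells lacking enzyme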
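System: purified IMP-1 / Input: IMP-1 dispensed at 0.2 nM / Medium: 50 mM HEPES pH 7.1, 50 µM ZnSO4, 0.05% Brij 35 / Timing: 15 min enzyme–compound preincubation, then 25 min nitrocefin reaction, 25 °C / Technique: plate fluorescence quenching by hydrolysis product, ex 480/em 530 nm / Repeats: singlicate testing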
MEKK2wt PB1 HTS: raises or lowers MEK5 binding to wildtype human MEKK2 PB1 domain; Q9Y2U5; bead flow cytometry, Alexa488-MEK5 binding to MEKK2 WT; actives lie on both sides; binding response (% of control), % at 10 µM; 290,000 tested, 1.1% active; AID 1531; in the data active = binding response below about 67% or above about 130%
MEKK2mut PB1 HTS: signal of MEK5 binding to mutant human MEKK2 PB1 domain; 290,000 tested, 0.35% active; bead flow cytometry, Alexa488-MEK5 binding to MEKK2 mutant; percent response, % at 10 µM; in the data active = percent response above about 24%, passing the limit was not always enough
MEKK2wt confirm: raises or lowers MEK5 binding to wildtype human MEKK2, retest; 5,900 tested, 2.4% active; binding response (% of control), % at 10 µM; AID 1892; shares compounds with MEKK3 PB1 HTS; bead flow cytometry, Alexa488-MEK5 binding to MEKK2 WT; actives lie on both sides; in the data active = binding response below about 16% or above about 210%; inactive = in between
MEKK2mut-MEK5: signal of MEK5 binding to mutant human MEKK2, retest | shares compounds with MEKK3 PB1 HTS | bead flow cytometry, Alexa488-MEK5 binding to MEKK2 mutant | percent response, % at 10 µM | 5,900 tested, 2% active | AID 1893; in the data active = percent response mostly above about 71%, no sharp cut-off; inactive = mostly below about 38%;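 note: higher means compound restores mutant binding toward wildtype level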
MEKK3-MEK5 inh: confirmation of inhibitors of MEK5 binding to human MEKK3; shares compounds with MEKK3 PB1 HTS; bead flow cytometry, Alexa488-MEK5 binding to MEKK3; stronger effect = lower value; binding response (% of control), % at 10 µM; 5,900 tested, 1.8% active;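 active = binding response below 72% of control, or above a set upper limit, though filed actives all read lower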;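 note: 100% = DMSO only wells and 0% = binding blocked by excess unlabeled MEK5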
An asterisk follows results filed as active; [ ] = dose if it differs, or a comment.

Results for O=C(Nc1ccnn1C1CCN(Cc2ccc(OC(F)F)cc2)CC1)C1CCCC1 ?
VIM-2 inh: -1; MEKK3 PB1 HTS: 104; IMP-1 inh: -1; MEKK2wt PB1 HTS: 135*; MEKK2mut PB1 HTS: 12; MEKK2wt confirm: 136; MEKK2mut-MEK5: 14; MEKK3-MEK5 inh: 101

What do the screens show for `O=C(c1ccc2c(c1)OCCO2)C1CCN(C(=O)c2ccc(F)cc2)CC1`?
VIM-2 inh: -4; MEKK3 PB1 HTS: 110; IMP-1 inh: 2; MEKK2wt PB1 HTS: 117; MEKK2mut PB1 HTS: 7

What do the screens show for `CC(=O)Nc1cc2c(cc1NC(=O)Cn1nc(-c3ccccc3)ccc1=O)OCCO2`?
VIM-2 inh: -1; MEKK3 PB1 HTS: 102; IMP-1 inh: -3; MEKK2wt PB1 HTS: 97; MEKK2mut PB1 HTS: 2

What do the screens show for `COc1cc(/C=C2\SC(=S)N(CC(=O)Nc3ccc(O)cc3)C2=O)cc(OC)c1OC`?
VIM-2 inh: -4; MEKK3 PB1 HTS: 67*[inhibitor]; IMP-1 inh: -2; MEKK2wt PB1 HTS: 51; MEKK2mut PB1 HTS: 90*; MEKK2wt confirm: 87; MEKK2mut-MEK5: -12; MEKK3-MEK5 inh: 97

Results for Cc1cccc(N2CCc3c2nc2ccc(Br)cc2c3N)c1 ?
VIM-2 inh: -4; MEKK3 PB1 HTS: 124*; IMP-1 inh: 0; MEKK2wt PB1 HTS: 96; MEKK2mut PB1 HTS: 18; MEKK2wt confirm: 121; MEKK2mut-MEK5: 22; MEKK3-MEK5 inh: 111

What do the screens show for `Cc1ccccc1C(=O)NC(=S)Nc1ccc2[nH]c(=O)[nH]c2c1`?
VIM-2 inh: 0; MEKK3 PB1 HTS: 135*; IMP-1 inh: 0; MEKK2wt PB1 HTS: 117; MEKK2mut PB1 HTS: 3; MEKK2wt confirm: 96; MEKK2mut-MEK5: -1; MEKK3-MEK5 inh: 99

What do the screens show for `COc1ccc(C(=O)/C=C/Nc2ccc([N+](=O)[O-])cc2)cc1`?
VIM-2 inh: 0; MEKK3 PB1 HTS: 70*[inhibitor]; IMP-1 inh: -1; MEKK2wt PB1 HTS: 91; MEKK2mut PB1 HTS: -1; MEKK2wt confirm: 101; MEKK2mut-MEK5: 2; MEKK3-MEK5 inh: 103

What do the screens show for `CN(Cc1ccccc1)C(=O)c1cccc(N2C(=O)C3CC=CCC3C2=O)c1` (configuration not stated)?
VIM-2 inh: -1; MEKK3 PB1 HTS: 90; IMP-1 inh: 0; MEKK2wt PB1 HTS: 91; MEKK2mut PB1 HTS: -6

What do the screens show for `COc1cc(/C=N/Nc2ccc(Cl)cc2)ccc1OC(=O)c1cccs1`?
VIM-2 inh: 2; MEKK3 PB1 HTS: 46*[inhibitor]; IMP-1 inh: -2; MEKK2wt PB1 HTS: 89; MEKK2mut PB1 HTS: -2; MEKK2wt confirm: 95; MEKK2mut-MEK5: -6; MEKK3-MEK5 inh: 95

Results for Cc1cccc(-c2noc(-c3c(C)noc3C)n2)c1 ?
VIM-2 inh: -1; MEKK3 PB1 HTS: 102; IMP-1 inh: -1; MEKK2wt PB1 HTS: 104; MEKK2mut PB1 HTS: 3

Results for CCN(CC)CCC(c1ccc(N(C)C)cc1)c1c(O)cc(OC)cc1OC (configuration not stated) ?
MEKK3 PB1 HTS: 118; MEKK2wt PB1 HTS: 138*; MEKK2mut PB1 HTS: 4; MEKK2wt confirm: 92; MEKK2mut-MEK5: -8; MEKK3-MEK5 inh: 98

Results for O=C(Nc1nnc(C2CCCO2)s1)c1ccc(Br)cc1 (configuration not stated) ?
VIM-2 inh: -5; MEKK3 PB1 HTS: 102; IMP-1 inh: -4; MEKK2wt PB1 HTS: 105; MEKK2mut PB1 HTS: 12

What do the screens show for `CCCCN1C(N)=NC[C@@H]1Cc1ccc(O)cc1`?
MEKK3 PB1 HTS: 97; MEKK2wt PB1 HTS: 106; MEKK2mut PB1 HTS: 1

What do the screens show for `COCCN1CCC(CNCc2cn[nH]c2-c2ccc(C)c(C)c2)C1` (configuration not stated)?
VIM-2 inh: -2; MEKK3 PB1 HTS: 100; IMP-1 inh: -4; MEKK2wt PB1 HTS: 161*; MEKK2mut PB1 HTS: 31; MEKK2wt confirm: 159; MEKK2mut-MEK5: 43; MEKK3-MEK5 inh: 114

Results for Cc1cc(=O)[nH]c(N/N=C/C2=C(N3CCOCC3)C(=C\c3ccc(Cl)cc3)/CC2)n1 ?
VIM-2 inh: -2; MEKK3 PB1 HTS: 135*; IMP-1 inh: -3; MEKK2wt PB1 HTS: 112; MEKK2mut PB1 HTS: 2; MEKK2wt confirm: 101; MEKK2mut-MEK5: -2; MEKK3-MEK5 inh: 101

What do the screens show for `CCCCn1c(N)c(NCCC(C)C)c(=O)[nH]c1=O`?
VIM-2 inh: 0; MEKK3 PB1 HTS: 102; IMP-1 inh: -4; MEKK2wt PB1 HTS: 97; MEKK2mut PB1 HTS: -2

What do the screens show for `CCOC(=O)c1c(C)n(-c2ccc(C)cc2)c2ccc(O)c(CN(C)C)c12`?
VIM-2 inh: -2; MEKK3 PB1 HTS: 113; IMP-1 inh: -1; MEKK2wt PB1 HTS: 138*; MEKK2mut PB1 HTS: 30; MEKK2wt confirm: 118; MEKK2mut-MEK5: 8; MEKK3-MEK5 inh: 103

What do the screens show for `NC(=O)C1CCN(C(=O)CCc2nc3ccccc3c(=O)[nH]2)CC1`?
VIM-2 inh: 0; MEKK3 PB1 HTS: 112; IMP-1 inh: -1; MEKK2wt PB1 HTS: 109; MEKK2mut PB1 HTS: 8

Results for O=C(N/C(=C/c1cccc(Br)c1)c1nc(=S)[nH][nH]1)c1ccccc1 ?
VIM-2 inh: -1; MEKK3 PB1 HTS: 100; IMP-1 inh: -2; MEKK2wt PB1 HTS: 101; MEKK2mut PB1 HTS: 3

What do the screens show for `Cc1ccc(-c2cc(C(=O)Nc3nccs3)c3ccccc3n2)c(C)c1`?
VIM-2 inh: -3; MEKK3 PB1 HTS: 152*; IMP-1 inh: -4; MEKK2wt PB1 HTS: 106; MEKK2mut PB1 HTS: 0; MEKK2wt confirm: 105; MEKK2mut-MEK5: -6; MEKK3-MEK5 inh: 101

How did Nc1nc2ccccc2n1C(=O)c1ccc(F)cc1 do in these assays?
VIM-2 inh: -5; MEKK3 PB1 HTS: 98; IMP-1 inh: -1; MEKK2wt PB1 HTS: 96; MEKK2mut PB1 HTS: -8
